Measurements taken from ChEMBL document CHEMBL1125911, “Synthesis and biological activity of new HMG-CoA reductase inhibitors. 3. Lactones of 6-phenoxy-3,5-dihydroxyhexanoic acids” (J Med Chem, 1991).

Columns and labels:
[1] = biological target: T1, 3-hydroxy-3-methylglutaryl-coenzyme A reductase (Rattus norvegicus, UniProt P51639); experiment: In vitro inhibition of HMG-CoA reductase in solubilized rat liver.
T1 sequence (P51639 whole entry): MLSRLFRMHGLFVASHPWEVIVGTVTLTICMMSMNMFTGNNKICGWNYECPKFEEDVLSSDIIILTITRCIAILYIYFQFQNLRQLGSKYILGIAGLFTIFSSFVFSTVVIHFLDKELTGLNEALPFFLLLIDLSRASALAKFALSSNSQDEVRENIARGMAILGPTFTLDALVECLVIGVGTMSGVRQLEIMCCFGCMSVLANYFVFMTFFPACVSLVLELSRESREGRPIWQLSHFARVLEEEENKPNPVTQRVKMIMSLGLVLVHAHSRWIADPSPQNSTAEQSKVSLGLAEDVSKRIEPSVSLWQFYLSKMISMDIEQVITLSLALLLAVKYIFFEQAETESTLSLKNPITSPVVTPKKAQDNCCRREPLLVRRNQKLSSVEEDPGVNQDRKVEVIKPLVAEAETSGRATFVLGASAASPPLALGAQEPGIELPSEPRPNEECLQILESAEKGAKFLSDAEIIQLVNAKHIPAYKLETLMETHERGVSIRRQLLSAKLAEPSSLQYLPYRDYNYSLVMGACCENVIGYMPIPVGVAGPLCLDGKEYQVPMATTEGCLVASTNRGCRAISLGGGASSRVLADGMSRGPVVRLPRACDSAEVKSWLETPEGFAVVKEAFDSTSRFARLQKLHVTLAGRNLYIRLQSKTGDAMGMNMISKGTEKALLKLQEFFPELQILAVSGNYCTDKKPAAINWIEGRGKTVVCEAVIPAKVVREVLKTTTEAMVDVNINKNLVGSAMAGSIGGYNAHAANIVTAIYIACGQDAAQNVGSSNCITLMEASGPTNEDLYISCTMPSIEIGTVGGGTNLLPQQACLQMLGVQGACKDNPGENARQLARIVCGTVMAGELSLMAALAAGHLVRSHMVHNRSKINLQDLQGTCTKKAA

[2] = biological target: T2, 3-hydroxy-3-methylglutaryl-coenzyme A reductase (Homo sapiens, UniProt P04035); experiment: Inhibition of the incorporation of sodium [14C]acetate into cholesterol in HEP G2 cells.; format: functional, cell-based, HepG2
T2 sequence (P04035 whole entry): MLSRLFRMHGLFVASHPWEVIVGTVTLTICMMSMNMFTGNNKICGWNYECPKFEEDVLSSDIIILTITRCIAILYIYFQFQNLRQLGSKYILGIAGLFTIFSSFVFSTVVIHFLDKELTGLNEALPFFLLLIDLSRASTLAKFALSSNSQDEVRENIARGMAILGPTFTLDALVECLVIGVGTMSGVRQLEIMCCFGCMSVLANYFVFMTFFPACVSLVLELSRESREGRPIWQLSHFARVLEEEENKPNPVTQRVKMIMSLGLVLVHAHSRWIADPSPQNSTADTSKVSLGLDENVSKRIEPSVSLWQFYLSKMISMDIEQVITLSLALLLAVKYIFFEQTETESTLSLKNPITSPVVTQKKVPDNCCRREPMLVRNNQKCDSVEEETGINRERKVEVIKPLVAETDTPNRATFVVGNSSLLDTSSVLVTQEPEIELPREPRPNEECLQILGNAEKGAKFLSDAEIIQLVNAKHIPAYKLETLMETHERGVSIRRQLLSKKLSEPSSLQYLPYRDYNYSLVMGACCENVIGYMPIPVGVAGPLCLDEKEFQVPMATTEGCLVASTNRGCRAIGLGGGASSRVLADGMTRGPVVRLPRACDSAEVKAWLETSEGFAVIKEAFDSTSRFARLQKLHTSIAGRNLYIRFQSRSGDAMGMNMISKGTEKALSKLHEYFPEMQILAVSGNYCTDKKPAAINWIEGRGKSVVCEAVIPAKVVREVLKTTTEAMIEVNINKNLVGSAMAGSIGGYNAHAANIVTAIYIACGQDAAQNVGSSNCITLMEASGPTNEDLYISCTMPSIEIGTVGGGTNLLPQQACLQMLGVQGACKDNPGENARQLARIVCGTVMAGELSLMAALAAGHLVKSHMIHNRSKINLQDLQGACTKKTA

[3] = biological target: T3, 3-hydroxy-3-methylglutaryl-coenzyme A reductase (Homo sapiens) (UniProt P04035); experiment: (§1) Inhibition of HMG-CoA reductase compared to mevinolin.; format: functional
T3 sequence (whole entry): T2 sequence (P04035 whole entry)
In short: (§2)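 Solubilized, partially purified rat liver HMG-CoA reductase. IC50 from four or five inhibitor concentrations. Relative potency compared IC50 with mevinolin (set to 100), corrected for molecular weight.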

[4] = biological target: T4, 3-hydroxy-3-methylglutaryl-coenzyme A reductase (Rattus norvegicus) (UniProt P51639); experiment: as §1; in short: as §2
T4 sequence (whole entry): T1 sequence (P51639 whole entry)

Rattus norvegicus = species: Rattus norvegicus; experiment: Compound was tested for inhibition of microsomal lipid peroxidation and the potency relative to terbufucine was determined; format: functional
In short: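 Rat liver microsomes in 50 mM Tris-HCl pH 7.4 with 100 mM KCl and 6.0 mM MgCl2, final protein 0.4 mg/mL. Peroxidation was started with ADP (2 mM)/FeCl3 (10 μM) plus an NADPH-regenerating system. Incubation 30 min at 37 °C with shaking. Thiobarbituric acid reactive substances were read at 535 nm.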

Sus scrofa = species: Sus scrofa; experiment: In vitro inhibition of Cu2+ catalyzed LDL oxidation; format: functional
In short: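 Porcine plasma LDL isolated by sequential ultracentrifugation (density 1.019-1.063 g/mL), dialysed against PBS pH 7.4, then diluted to 0.1 mg/mL protein. Preincubated 1 h at 37 °C under N2 with compound in ethanol. Oxidised with 5 μM Cu2+ for 2 h at 37 °C in air. Fluorescence read at ex 365/em 430 nm.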

[5] = biological target: T1, 3-hydroxy-3-methylglutaryl-coenzyme A reductase; experiment: In vitro inhibition of solubilized HMG-CoA reductase in rat liver.

SMILES	IC50 [1] [nM]	Relative potency [4]	further results
Cc1cc(C)c(OCC2C[C@@H](O)CC(=O)O2)c(C(Cl)C2CCCCC2)c1 (stereo partly specified)	> 1000		IC50 [2]: 6500 nM; Relative potency [3]: < 1
CCC(C)(C)C(=O)NC(c1cc(C)cc(C)c1OCC(O)C[C@@H](O)CC(=O)O)C1CCCCC1 (stereo in doubt; 11x) [listing 1 of 2 here]	470		IC50 [2]: 10000 nM
CCC(C)(C)OC(=O)C(c1cc(C)cc(C)c1OCC(O)C[C@@H](O)CC(=O)O)C1CCCCC1 (stereo in doubt; 11r) [listing 1 of 2 here]		12	Relative potency [3]: < 1
CC(C)(C)c1cc(C(C(=O)O)c2cc(C(C)(C)C)c(O)c(C(C)(C)C)c2)cc(C(C)(C)C)c1O [TERBUFICIN]			Relative potency (Rattus norvegicus): 100; IC50 (Sus scrofa): 110 nM
CC(C)c1cc(-c2ccccc2)nc(-c2ccc(F)cc2)c1/C=C/[C@@H](O)C[C@@H](O)CC(=O)O			IC50 [5]: 3 nM
O=C(O)C[C@H](O)CC(O)COc1c(Cl)cc(Cl)cc1C(F)=C1CCCCC1 (stereo partly specified)	95	9	
CCC(C)(C)OC(=O)C(c1cc(C)cc(C)c1OCC(O)C[C@@H](O)CC(=O)O)C1CCCCC1 (stereo in doubt; 11s) [listing 1 of 2 here]			Relative potency [3]: 3
CCC(C)(C)C(=O)NC(c1cc(C)cc(C)c1OCC(O)C[C@@H](O)CC(=O)O)C1CCCCC1 (stereo in doubt; 11x) [listing 2 of 2 here]			Relative potency [3]: < 1
Cc1c(CCC(O)C[C@@H](O)CC(=O)O)c(-c2ccc(F)cc2)cn1-c1ccccc1 (stereo partly specified)			IC50 [5]: 35 nM
CCC(C)(C)C(=O)NC(c1cc(C)cc(C)c1OCC(O)C[C@@H](O)CC(=O)O)C1CCCCC1 (stereo in doubt; 11w) [listing 1 of 2 here]	320		IC50 [2]: 15000 nM
CC(C)c1cc(-c2ccccc2)cc(CC2CCCCC2)c1OCC(O)C[C@@H](O)CC(=O)O (stereo partly specified)	400	2	IC50 [2]: 100 nM; Relative potency [3]: 50
Cc1cc(C)c(OCC(O)C[C@@H](O)CC(=O)O)c(CC2CCCCC2)c1 (stereo partly specified)	100	9	
CC(C)c1c(CCC(O)C[C@@H](O)CC(=O)O)c(-c2ccc(F)cc2)cn1-c1ccccc1 (stereo partly specified)			IC50 [5]: 3 nM
Cc1cc(-c2ccccc2)nc(-c2ccc(F)cc2)c1/C=C/[C@@H](O)C[C@@H](O)CC(=O)O			IC50 [5]: 38 nM
O=C(O)C[C@H](O)CC(O)COc1c(Cl)cc(Cl)cc1C(=O)C1CCCCC1 (stereo partly specified)	190	4	
CC(C)c1c(OCC(O)C[C@@H](O)CC(=O)O)c(C(c2ccc(F)cc2)c2ccc(F)cc2)cc2ccccc12 (stereo partly specified)	380	2	IC50 [2]: 3500 nM; Relative potency [3]: 2
Cc1c(OCC(O)C[C@@H](O)CC(=O)O)c(C(c2ccc(F)cc2)c2ccc(F)cc2)cc2ccccc12 (stereo partly specified)	900		IC50 [2]: 20000 nM; Relative potency [3]: < 1
O=C(O)C[C@H](O)CC(O)COc1c(Cl)cc(Cl)cc1CC1CCCCC1 (stereo partly specified)	27	31	
CCC(C)(C)OC(=O)C(c1cc(C)cc(C)c1OCC(O)C[C@@H](O)CC(=O)O)C1CCCCC1 (stereo in doubt; 11s) [listing 2 of 2 here]	500		IC50 [2]: 1700 nM
CCC(C)(C)C(=O)NC(c1cc(C)cc(C)c1OCC(O)C[C@@H](O)CC(=O)O)C1CCCCC1 (stereo in doubt; 11w) [listing 2 of 2 here]		2	Relative potency [3]: < 1
CCC(C)(C)OC(=O)C(c1cc(C)cc(C)c1OCC(O)C[C@@H](O)CC(=O)O)C1CCCCC1 (stereo in doubt; 11r) [listing 2 of 2 here]	60		IC50 [2]: 12000 nM
O=C(O)C[C@H](O)CC(O)COc1c(Cl)cc(Cl)cc1C(F)(F)C1CCCCC1 (stereo partly specified)	85		IC50 [2]: 2500 nM; Relative potency [3]: 2

More lines, main results first:

IC50 [1] [nM]	Relative potency [4]	SMILES	further results
160		Cc1cc(C)c(OCC(O)C[C@@H](O)CC(=O)O)c(C(C)c2ccc(F)cc2)c1 (stereo partly specified)	
70		Cc1cc(C)c(OCC(O)C[C@@H](O)CC(=O)O)c(C(c2ccc(F)cc2)c2ccc(F)cc2)c1 (stereo partly specified)	
> 1000	< 1	O=C(O)C[C@H](O)CC(O)COc1c(CCCOc2ccc(F)cc2)cc(Cl)cc1C1CCCC1 (stereo partly specified)	
50	16	CC(C)c1c(OCC(O)C[C@@H](O)CC(=O)O)c(-c2ccc(F)cc2)nc2ccccc12 (stereo partly specified)	IC50 [2]: 250 nM; Relative potency [3]: 20
95	8	Cc1cc(C)c(OCC(O)C[C@@H](O)CC(=O)O)c(C(c2ccc(F)cc2)C2CCCCC2)c1 (stereo partly specified)	
260	3	O=C(O)C[C@H](O)CC(O)COc1cc(OCc2ccc(F)cc2)c(Cl)cc1Cl (stereo partly specified)	
190	5	O=C(O)C[C@H](O)CC(O)COc1c(Cl)cc(Cl)cc1-c1ccccc1 (stereo partly specified)	
950		O=C(O)C[C@H](O)CC(O)COc1c(Cl)cc(Cl)cc1C(c1ccc(F)cc1)c1ccc(F)cc1 (stereo in doubt; 11pp)	
> 1000	< 1	Cc1nc2ccccc2c(-c2ccccc2)c1OCC(O)C[C@@H](O)CC(=O)O (stereo partly specified)	IC50 [2]: > 5000 nM; Relative potency [3]: < 1
80	10	Cc1cc(Cl)cc(CCCOc2ccc(F)cc2)c1OCC(O)C[C@@H](O)CC(=O)O (stereo partly specified)	
270		Cc1cc(Cl)c(OCC(O)C[C@@H](O)CC(=O)O)c(C(c2ccc(F)c(C)c2)c2ccc(F)c(C)c2)c1 (stereo partly specified)	
250	3	Cc1cccc(CCCOc2ccc(F)cc2)c1OCC(O)C[C@@H](O)CC(=O)O (stereo partly specified)	
1000	1	Cc1c(OCC(O)C[C@@H](O)CC(=O)O)c(-c2ccc(F)cc2)nc2ccccc12 (stereo partly specified)	IC50 [2]: > 5000 nM; Relative potency [3]: < 1
90		Cc1cc(C)c(OCC(O)C[C@@H](O)CC(=O)O)c(C(c2ccc(F)cc2)c2cccc(C(F)(F)F)c2)c1 (stereo partly specified)	
50	15	Cc1cc(Cl)cc(CCCOc2ccc(Cl)cc2)c1OCC(O)C[C@@H](O)CC(=O)O (stereo partly specified)	
150	4	O=C(O)C[C@H](O)CC(O)COc1c(Cl)cc(Cl)cc1C(CCOc1ccc(F)cc1)c1ccc(F)cc1 (stereo partly specified)	
140		Cc1cc(C)c(OCC(O)C[C@@H](O)CC(=O)O)c(C(CC(C)C)c2ccc(F)cc2)c1 (stereo partly specified)	
1000		Cc1cc(C(c2ccc(F)c(C)c2)c2cc(Cl)cc(Cl)c2OCC(O)C[C@@H](O)CC(=O)O)ccc1F (stereo partly specified)	
> 1000	< 1	O=C(O)C[C@H](O)CC(O)COc1c(CCCOc2ccc(F)cc2)cccc1C1CCCC1 (stereo partly specified)	
100		COc1ccc(C(c2ccc(F)cc2)c2cc(C)cc(C)c2OCC(O)C[C@@H](O)CC(=O)O)cc1 (stereo partly specified)	
75	12	Cc1cc(Cl)cc(CC2CCCCC2)c1OCC(O)C[C@@H](O)CC(=O)O (stereo partly specified)	
70		Cc1cc(Cl)cc(C(c2ccc(F)cc2)c2ccc(F)cc2)c1OCC(O)C[C@@H](O)CC(=O)O (stereo partly specified)	
